# Screens: PubChem BioAssay, several laboratories
# A selection: hits, their analogues and other compounds. The true share with any hit is near 5.7%.
# Calb FLC: C. albicans growth inhibition with fluconazole, primary screen, CaCi-2 strain, Alamar Blue fluorescence | C. albicans CaCi-2 (fluconazole-resistant clinical isolate) + fluconazole, 48 h | growth inhibition, % (test concentration not listed) | 0.57% of 300,000 active | AID 1979, 2009;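 active means growth inhibition above about 58% in most replicates, limit read from the data, passing the limit was not always enough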;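 further: all wells also contain fluconazole at 8 µg/ml as a sub-toxic cotreatment; 0% = median of DMSO wells and 100% = median of geldanamycin control wells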
# CSC inhib: cancer stem cell viability inhibitors, primary screen, luminescence; cancer stem cell-like cells viability; inhibition, % at 7.5 µM; 1.1% of 300,000 active; in the data active means inhibition above about 75%; tested in HMLE shEcad cells
# T cruzi repl: inhibitors of intracellular T. cruzi growth, primary screen, luminescence, NIH3T3 host cells | inhibition, % (test concentration not listed) | T. cruzi beta-gal in NIH3T3, 90 h | 1.4% of 300,000 active;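 active means mean inhibition across valid replicates above about 55%, limit read from the data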;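 further: signal also drops with host cell toxicity which is not excluded here; 0% = plate median of DMSO wells and 100% = zero luminescence signal; higher percent means less beta-gal luminescence so fewer parasites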
#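 Incubation – ≥90 h infection period, 3 h prior cell attachment · System – NIH/3T3 fibroblasts plus reporter T. cruzi · Doses – compound pinned at 50 nL/well, DMSO · Read-out basis – percent inhibition of parasite-derived β-gal signal · Signal – luminescent β-galactosidase signal after 60 min lysis · Also added – 5000 T. cruzi trypomastigotes/well · Medium – Low-serum DMEM with 2% FBS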
# Mdm2-MdmX inh: inhibitors of human Mdm2-MdmX association, primary screen, cell-based, luminescence, split luciferase, SaOS-2, uHTS. 3% of 330,000 active. inhibition, % at 8 µM. SaOS-2 split-luciferase Mdm2/MdmX complementation. AID 485346, 2010;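 active means inhibition of at least 50% at 8 µM in the primary screen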
# Target sequence (O15151 whole entry, looked up): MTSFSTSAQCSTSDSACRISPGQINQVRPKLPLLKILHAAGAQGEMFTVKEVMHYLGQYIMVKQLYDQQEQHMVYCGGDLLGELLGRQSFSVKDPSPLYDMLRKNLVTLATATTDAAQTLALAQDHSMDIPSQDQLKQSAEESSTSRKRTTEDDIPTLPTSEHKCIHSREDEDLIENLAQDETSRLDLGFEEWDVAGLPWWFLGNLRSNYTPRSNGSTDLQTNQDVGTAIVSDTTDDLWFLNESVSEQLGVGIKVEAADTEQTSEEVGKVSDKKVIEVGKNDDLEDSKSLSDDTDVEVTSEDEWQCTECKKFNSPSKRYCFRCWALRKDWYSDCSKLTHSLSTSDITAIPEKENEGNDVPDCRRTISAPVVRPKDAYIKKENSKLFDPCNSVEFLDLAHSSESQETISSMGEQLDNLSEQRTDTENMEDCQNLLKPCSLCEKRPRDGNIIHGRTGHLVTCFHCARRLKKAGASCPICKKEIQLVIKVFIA
# Target sequence (Q00987 whole entry, looked up): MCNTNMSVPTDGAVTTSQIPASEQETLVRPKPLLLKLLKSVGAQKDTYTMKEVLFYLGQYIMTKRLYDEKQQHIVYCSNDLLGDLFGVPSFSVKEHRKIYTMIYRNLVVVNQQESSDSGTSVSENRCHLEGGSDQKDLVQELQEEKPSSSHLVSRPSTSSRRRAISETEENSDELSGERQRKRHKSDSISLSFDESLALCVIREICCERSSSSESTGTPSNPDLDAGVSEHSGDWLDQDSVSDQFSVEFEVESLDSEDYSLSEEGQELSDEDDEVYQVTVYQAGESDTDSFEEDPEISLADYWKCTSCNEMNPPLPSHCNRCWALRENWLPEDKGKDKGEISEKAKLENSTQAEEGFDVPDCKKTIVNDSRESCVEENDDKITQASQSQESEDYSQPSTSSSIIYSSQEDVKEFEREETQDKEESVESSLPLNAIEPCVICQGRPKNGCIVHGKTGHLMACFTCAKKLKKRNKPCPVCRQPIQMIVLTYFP
# Beta apoptosis: inhibitors of cytokine-induced beta cell apoptosis, primary screen, luminescence; INS-1E cytokine-induced death, ATP luminescence, 48 h; percent of positive-control rescue, neutral wells zero; protection from apoptosis, % (no concentration beside the values); 0.8% of 300,000 active;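 active means Every replicate reaches about 75%, or at least half do and their mean reaches it too, limit read from the data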;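 further: 0% = cytokine-treated negative control wells and 100% = positive control rescue; higher means more ATP so stronger rescue from cytokine killing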
# SKKanGAS inh: S. pyogenes SKKanGAS growth inhibitors in kanamycin, primary screen, streptokinase expression inhibitor project, SKKanGAS strain, BacTiter-Glo luminescence; 6 h; inhibition, % at 7.5 µM; 1.3% of 300,000 active; AID 1662, 2009;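 active means mean replicate score, as percent of positive control median, at least 50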;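 further: strain carries kanamycin resistance gene driven by streptokinase promoter and grows in 40 µg/ml kanamycin; loss of luminescence reflects streptokinase promoter inhibition or plain growth inhibition; 0% = median of DMSO wells and 100% = positive control at its reference dose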
# Numbers without * were called inactive; nt = no result shown.
SMILES,Calb FLC,CSC inhib,T cruzi repl,Mdm2-MdmX inh,Beta apoptosis,SKKanGAS inh
COc1ccc(CCC(C)N(C)Cc2ccccc2)cc1 (configuration not stated),-5,-7,8,3,5,0
O=[N+]([O-])c1ccc(/C=C/C2=NN(c3ccccc3)C(c3ccco3)C2)o1 (configuration not stated),-3,nt,61*,nt,nt,23
Cc1oc(-c2cccc(Cl)c2)nc1CN1CCCC(C(=O)NCCCN2CCOCC2)C1 (configuration not stated),-4,-12,63*,25,1,-6
Cc1ccccc1OCC(=O)Nc1ccccc1N1CCC(C)CC1,-3,-14,-2,14,nt,82*
CCOc1cc(N2CCCC2)ccc1[N+](=O)[O-],3,-10,4,1,-5,21
Cc1[nH]c2ccccc2c1/C=N/n1cnnc1,6,-17,-4,13,-1,3
O=C(Nc1nc(-c2ccc(S(=O)(=O)N3CCOCC3)cc2)cs1)c1ccccc1,-6,28,-3,15,6,-12
CCOc1cccc(-c2cc(-c3n[nH]c(=S)n3CC)c3ccccc3n2)c1,69*,-10,22,20,15,13
CCCCCCN(C(=O)CCCCCN1C(=O)NC(c2ccc([N+](=O)[O-])cc2)C(C(=O)OCc2ccccc2)=C1C)C(C(=O)NCCCC)c1ccc(OCC(=O)OC)c(C(=O)OC)c1 (configuration not stated),1,54,34,34,-1,18
CCn1cc(C(=O)O)c(=O)c2cc(F)c(N3CCN(C(=S)Nc4ccc(OC)cc4)CC3)cc21,3,nt,-14,13,-3,68*
Cc1nc2ccccc2n1C(=O)N(C)C,0,nt,-10,16,-6,1
COc1ccc(/C=C(\NC(=O)c2ccc(C)cc2)C(=O)NCCCn2ccnc2)cc1OC,-7,nt,5,9,5,0
O=c1cc(NS(=O)(=O)c2ccccc2)nc(SCc2ccc(Cl)cc2)[nH]1,nt,88*,nt,nt,5,nt
N#Cc1ccc(Cl)cc1NC(=O)CSc1nc2nc(-c3cccs3)cc(C(F)(F)F)c2c(=O)[nH]1,28,14,-4,17,0,55*
CC(C)NC(=O)CN1C(=O)c2ccccc2S1(=O)=O,-2,-8,-9,-14,-4,-2
CCCCn1c(-c2cccc3ccccc23)nc2cc3[nH]c(=O)c(C(C)C)nc3cc21,1,64,63*,45,12,17
COc1ccc(S(=O)(=O)N2CCOCC2)cc1NC(=O)c1cccc(Cl)c1,7,18,-14,27,2,9
O=C(Nc1nnc(-c2ccco2)o1)c1ccc(Cl)s1,-2,2,-68,18,nt,51*
CCOc1ccc2nc(N(CCN(CC)CC)C(=O)c3ccc([N+](=O)[O-])cc3)sc2c1,0,17,55*,8,-11,-2
COc1ccc(NC(=S)N(CCCN2CCC(C)CC2)Cc2cccs2)cc1Cl,-10,17,23,29,-2,1
CC(=O)N1CCN(c2nnc(-c3ccc(C)cc3)c3ccccc23)CC1,9,-16,-7,25,3,-4
O=C(Cn1cnc2cc([N+](=O)[O-])ccc2c1=O)Nc1ccc(Br)cc1,11,-3,68*,27,2,3
O=C(Oc1ccc([N+](=O)[O-])cc1)c1cccnc1,1,7,-19,-3,-4,-3
CC(C)(C)C1COc2ccccc2N1C(=O)c1cccc(Cl)c1 (configuration not stated),13,40,16,18,-3,16
COc1ccc(-c2csc3ncnc(N4CCN(S(=O)(=O)c5cccc(Br)c5)CC4)c23)cc1,9,5,62*,35,nt,-6
COc1cc2nc(SCc3ccc(C(F)(F)F)cc3)n(Cc3cccs3)c(=N)c2cc1OC,-8,15,27,21,-3,3
CCn1cc(C(=O)NCc2ccccc2)c(=O)c2cc(F)c(N3CCN(C(=O)c4ccco4)CC3)cc21,14,14,24,24,nt,29
Cc1cc(NCCCO)n2nc(-c3cccs3)cc2n1,6,-7,-14,15,4,4
